Where a SMILES comes first, the peptide text is derived from it.
Experiments:
[1] = biological target: C-X-C chemokine receptor type 4 (Homo sapiens, UniProt P61073); test: Inhibition of [125I]SDF-1 binding to C-X-C chemokine receptor type 4 expressed in CHO cells; assay type: cell-based
[2] = system: MT4; test: Cytotoxic concentration against the mock infected MT-4 cells; assay type: functional; conditions: Homo sapiens
How it was run: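 MT-4 cells (RPMI 1640, 10% heat-inactivated FCS, penicillin/streptomycin) without virus, 1.5×10^4 cells/well, exposed to graded compound concentrations for 5 days at 37 °C in CO₂; viable cells counted by MTT method; CC₅₀ from loss of viability; mean of at least three independent experiments.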

[3] = system: MT4; test: Effective concentration against HIV-induced cytopathogenicity in MT-4 cells; assay type: functional, cell-based; conditions: Homo sapiens

C-X-C chemokine receptor type 4, sequence (P61073 whole entry): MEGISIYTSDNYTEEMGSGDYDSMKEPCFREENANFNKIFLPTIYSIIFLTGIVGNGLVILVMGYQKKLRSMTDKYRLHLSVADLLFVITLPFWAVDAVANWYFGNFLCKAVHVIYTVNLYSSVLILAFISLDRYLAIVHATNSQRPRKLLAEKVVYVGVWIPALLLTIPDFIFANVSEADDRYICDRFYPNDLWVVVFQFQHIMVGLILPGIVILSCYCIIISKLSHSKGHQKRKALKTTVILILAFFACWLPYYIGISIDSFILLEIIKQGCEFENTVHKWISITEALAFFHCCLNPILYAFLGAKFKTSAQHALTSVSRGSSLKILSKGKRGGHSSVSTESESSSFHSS

Row | Compound | IC50 [1] | CC50 [2] | EC50 [3]
1 | N=C(N)NCCC[C@@H]1NC(=O)[C@@H](Cc2ccc(O)cc2)NC(=O)NC(=O)[C@@H](Cc2ccc3ccccc3c2)/C=C\[C@H](CCCN=C(N)N)NC1=O | > 31000 nM | > 100000 nM | 2400 nM
2 | N=C(N)NCCC[C@@H]1NC(=O)[C@@H](Cc2ccc(O)cc2)NC(=O)CNC(=O)[C@@H](Cc2ccc3ccccc3c2)NC(=O)[C@H](CCCN=C(N)N)NC1=O |  | > 100000 nM | 1900 nM
3 | N=C(N)NCCC[C@@H]1NC(=O)[C@@H](Cc2ccc(O)cc2)NC(=O)CNC(=O)[C@H](Cc2ccc3ccccc3c2)/C=C\[C@H](CCCN=C(N)N)NC1=O | 21000 nM | > 100000 nM | 9100 nM
4 | NC(N)=NCCC[C@@H]1NC(=O)[C@H](CCCN=C(N)N)NC(=O)[C@@H](Cc2ccc(O)cc2)NC(=O)C/C=C/[C@H](Cc2ccc3ccccc3c2)NC1=O | 180 nM | > 100000 nM | 2400 nM
5 | N=C(N)NCCC[C@@H]1NC(=O)[C@@H](Cc2ccc(O)cc2)NC(=O)CNC[C@H](Cc2ccc3ccccc3c2)NC(=O)[C@H](CCCN=C(N)N)NC1=O | 32 nM | > 100000 nM | 980 nM
6 | N=C(N)NCCC[C@@H]1NC(=O)[C@@H](Cc2ccc(O)cc2)NC(=O)NC(=O)[C@H](Cc2ccc3ccccc3c2)NC(=O)[C@H](CCCN=C(N)N)NC1=O | 4.5 nM | > 100000 nM | 73 nM
7 | NCCCC[C@@H]1NC(=O)[C@H](CCCN=C(N)N)NC(=O)[C@H](Cc2ccc(O)cc2)NC(=O)[C@@H](NC(=O)[C@H](Cc2ccc3ccccc3c2)NC(=O)[C@H](CCCN=C(N)N)NC(=O)[C@@H](N)CCCN=C(N)N)CSSC[C@@H](C(=O)N[C@@H](CCCN=C(N)N)C(=O)O)NC(=O)[C@H](CCCNC(N)=O)NC(=O)[C@H](CCCN=C(N)N)NC(=O)[C@H](Cc2ccc(O)cc2)NC(=O)[C@@H]2CCCN2C(=O)[C@@H](CCCCN)NC1=O (HELM PEPTIDE1{R.R.[O=C([C@H](Cc1ccc2ccccc2c1)N[*:1])[*:2]].C.Y.R.K.[dK].P.Y.R.[Cit].C.R}$PEPTIDE1,PEPTIDE1,4:R3-13:R3$$$V2.0) [listing 1 of 2 here] | 3.9 nM |  | 35 nM
8 | NCCCC[C@@H]1NC(=O)[C@H](CCCN=C(N)N)NC(=O)[C@H](Cc2ccc(O)cc2)NC(=O)[C@@H](NC(=O)[C@H](Cc2ccc3ccccc3c2)NC(=O)[C@H](CCCN=C(N)N)NC(=O)[C@@H](N)CCCN=C(N)N)CSSC[C@@H](C(=O)N[C@@H](CCCN=C(N)N)C(=O)O)NC(=O)[C@H](CCCNC(N)=O)NC(=O)[C@H](CCCN=C(N)N)NC(=O)[C@H](Cc2ccc(O)cc2)NC(=O)[C@@H]2CCCN2C(=O)[C@@H](CCCCN)NC1=O (HELM PEPTIDE1{R.R.[O=C([C@H](Cc1ccc2ccccc2c1)N[*:1])[*:2]].C.Y.R.K.[dK].P.Y.R.[Cit].C.R}$PEPTIDE1,PEPTIDE1,4:R3-13:R3$$$V2.0) [listing 2 of 2 here] |  | > 10000 nM | 
9 | Cc1cn([C@H]2C[C@H](N=[N+]=[N-])[C@@H](CO)O2)c(=O)[nH]c1=O [ZIDOVUDINE] |  | 57000 nM | 18 nM

From ChEMBL document CHEMBL1145173, “Stereoselective synthesis of [L-Arg-L/D-3-(2-naphthyl)alanine]-type (E)-alkene dipeptide isosteres and its application to the synthesis and biological evaluation of pseudopeptide analogues of the CXCR4 antagonist FC131” (J Med Chem, 2005)
